Test results taken from ChEMBL document CHEMBL4414562, “Discovery of the First in Vivo Active Inhibitors of the Soluble Epoxide Hydrolase Phosphatase Domain” (J Med Chem, 2019).
The source made the active and inactive calls. No cut-off for these calls is given here.

What was measured:
[1] = target: T1, Peroxisome proliferator-activated receptor alpha (Homo sapiens) (UniProt Q07869); assay: Activation of Gal4-fused human PPARalpha LBD transfected in HEK293T cells at 10 uM after 12 to 14 hrs by luciferase reporter gene assay; type: cell-based
T1 sequence (whole entry): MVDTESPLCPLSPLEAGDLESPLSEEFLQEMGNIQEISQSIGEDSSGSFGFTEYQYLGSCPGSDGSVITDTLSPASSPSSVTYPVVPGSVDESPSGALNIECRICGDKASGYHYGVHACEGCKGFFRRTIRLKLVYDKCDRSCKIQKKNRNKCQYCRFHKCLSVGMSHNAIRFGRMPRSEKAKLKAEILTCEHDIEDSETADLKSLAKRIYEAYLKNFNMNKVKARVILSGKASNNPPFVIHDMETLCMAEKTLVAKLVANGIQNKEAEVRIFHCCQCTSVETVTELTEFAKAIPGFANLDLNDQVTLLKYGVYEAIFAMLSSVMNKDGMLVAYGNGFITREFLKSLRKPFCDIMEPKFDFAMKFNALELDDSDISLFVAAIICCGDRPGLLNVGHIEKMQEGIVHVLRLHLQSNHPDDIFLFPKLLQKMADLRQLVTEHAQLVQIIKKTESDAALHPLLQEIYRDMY
Outline: (§1)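 Gal4–human nuclear receptor LBD fusion (pFA-CMV-hNR-LBD) co-transfected with pFR-Luc and pRL-SV40 (Lipofectamine LTX) into HEK293T cells seeded the day before. 5 h post-transfection, compound added in Opti-MEM with 0.1% DMSO and incubated 12−14 h. Dual-Glo firefly/Renilla luciferase read. Activation expressed relative to reference agonist at 1 μM. Triplicates, ≥3 independent experiments.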

[2] = target: T2, Peroxisome proliferator-activated receptor delta (Homo sapiens) (UniProt Q03181); assay: Activation of Gal4-fused human PPARbeta/delta LBD transfected in HEK293T cells at 10 uM after 12 to 14 hrs by luciferase reporter gene assay; type: cell-based; outline: as §1
T2 sequence (whole entry): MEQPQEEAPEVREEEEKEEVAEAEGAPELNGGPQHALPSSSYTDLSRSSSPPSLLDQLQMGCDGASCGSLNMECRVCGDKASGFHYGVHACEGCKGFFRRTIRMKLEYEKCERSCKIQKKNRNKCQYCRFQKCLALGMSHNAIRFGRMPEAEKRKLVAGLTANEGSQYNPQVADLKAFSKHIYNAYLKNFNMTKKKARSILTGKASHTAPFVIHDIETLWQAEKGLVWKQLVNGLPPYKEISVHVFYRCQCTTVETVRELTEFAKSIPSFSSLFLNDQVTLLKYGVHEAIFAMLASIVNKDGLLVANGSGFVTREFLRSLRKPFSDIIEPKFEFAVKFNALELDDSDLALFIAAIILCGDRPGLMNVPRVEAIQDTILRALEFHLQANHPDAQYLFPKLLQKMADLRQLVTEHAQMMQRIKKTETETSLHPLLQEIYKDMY

[3] = target: T3, Bifunctional epoxide hydrolase 2 (Rattus norvegicus, UniProt P80299); assay: Inhibition of hydrolase activity of full length rat soluble epoxide hydrolase pre-incubated for 30 mins before PHOME substrate addition by fluorescence based assay
T3 sequence (P80299 whole entry): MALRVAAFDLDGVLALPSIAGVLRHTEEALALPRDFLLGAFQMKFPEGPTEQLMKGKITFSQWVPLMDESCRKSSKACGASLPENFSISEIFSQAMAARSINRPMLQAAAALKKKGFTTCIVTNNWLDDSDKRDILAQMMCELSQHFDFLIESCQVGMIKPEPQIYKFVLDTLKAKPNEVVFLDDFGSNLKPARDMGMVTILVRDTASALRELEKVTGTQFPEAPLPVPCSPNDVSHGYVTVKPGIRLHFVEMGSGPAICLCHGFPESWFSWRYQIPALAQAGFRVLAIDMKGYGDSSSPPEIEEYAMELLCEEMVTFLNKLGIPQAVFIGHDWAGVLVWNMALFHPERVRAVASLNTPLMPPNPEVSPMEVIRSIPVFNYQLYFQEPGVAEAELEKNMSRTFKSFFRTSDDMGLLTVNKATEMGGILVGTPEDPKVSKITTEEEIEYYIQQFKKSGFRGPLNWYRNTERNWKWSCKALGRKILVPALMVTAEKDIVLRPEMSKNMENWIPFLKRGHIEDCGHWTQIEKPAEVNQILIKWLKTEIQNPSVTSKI
Outline: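 Hydrolase assay with 0.1 μM full-length enzyme in Bis-Tris pH 7 containing 0.1 mg/mL BSA and 0.01% Triton X-100. […] Reaction started with PHOME (50 μM final). 6-Methoxynaphthaldehyde fluorescence (ex 330/em 465 nm) read every minute for 45 min. Triplicates.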

[4] = Inhibition of hexa-His-tagged human soluble epoxide hydrolase N-terminal phosphatase domain expressed in Escherichia coli BL21(DE3) pre-incubated for 30 mins before FDP substrate addition by fluorescence based assay
[5] = target: T4, Bifunctional epoxide hydrolase 2 (Mus musculus, UniProt P34914); assay: Inhibition of phosphatase activity of full length mouse soluble epoxide hydrolase pre-incubated for 30 mins before FDP substrate addition by fluorescence based assay
T4 sequence (P34914 whole entry): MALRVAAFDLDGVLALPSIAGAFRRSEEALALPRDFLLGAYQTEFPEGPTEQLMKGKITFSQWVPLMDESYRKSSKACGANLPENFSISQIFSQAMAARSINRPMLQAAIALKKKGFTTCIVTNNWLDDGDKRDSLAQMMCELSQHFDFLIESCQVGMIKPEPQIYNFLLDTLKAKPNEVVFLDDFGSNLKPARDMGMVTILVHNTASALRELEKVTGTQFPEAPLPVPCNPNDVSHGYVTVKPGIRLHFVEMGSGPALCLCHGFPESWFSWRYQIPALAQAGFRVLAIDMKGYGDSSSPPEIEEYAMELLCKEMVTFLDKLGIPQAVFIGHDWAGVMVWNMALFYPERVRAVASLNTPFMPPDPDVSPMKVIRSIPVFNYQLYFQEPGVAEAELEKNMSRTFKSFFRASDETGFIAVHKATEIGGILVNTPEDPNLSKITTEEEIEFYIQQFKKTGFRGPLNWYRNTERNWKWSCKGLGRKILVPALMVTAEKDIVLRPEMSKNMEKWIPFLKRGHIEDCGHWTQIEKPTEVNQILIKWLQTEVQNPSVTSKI

Activity [1]	Activity [2]	IC50 [3] [µM]	IC50 [4] [µM]	IC50 [5] [µM]	Structure (SMILES)
inactive	inactive	> 300	5	35.5	O=C(O)CCc1nc(-c2ccccc2)c(-c2ccccc2)o1 [OXAPROZIN]
inactive	inactive	> 30	0.058	> 30	O=C(O)CCCc1nc(-c2ccc(Cl)c(Cl)c2)c(-c2ccccc2)o1
